Screen size: about 370,000 compounds; about 1,200 (0.32%) were called active. What follows is part of a selection rich in actives, with near analogues and random picks from the rest. Values without a mark were called inactive.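 The calls were made as follows: active = inhibition above the mean of all tested compounds plus 3 SD, set per campaign (cut at about 25% in these data); inactive = the rest.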

Chain of Tyrosyl-DNA phosphodiesterase 2 (Homo sapiens) (O95551 whole entry, looked up): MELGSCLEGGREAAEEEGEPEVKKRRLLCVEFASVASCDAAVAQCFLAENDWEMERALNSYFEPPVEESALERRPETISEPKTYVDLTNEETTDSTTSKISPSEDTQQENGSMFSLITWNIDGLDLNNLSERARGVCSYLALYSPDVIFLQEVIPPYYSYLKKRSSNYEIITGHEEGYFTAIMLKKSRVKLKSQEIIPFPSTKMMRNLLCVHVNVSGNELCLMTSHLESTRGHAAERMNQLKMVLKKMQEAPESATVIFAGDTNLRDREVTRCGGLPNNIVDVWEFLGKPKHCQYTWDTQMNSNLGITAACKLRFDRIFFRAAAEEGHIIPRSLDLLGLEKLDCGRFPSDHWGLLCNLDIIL

The target of the test is Tyrosyl-DNA phosphodiesterase 2 (Homo sapiens) (UniProt O95551). The experiment in a line: blockers of TDP2 phosphodiesterase activity – biochemical, epi absorbance, recombinant enzyme, primary screen (AID 720702).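 Also: 0% = DMSO with enzyme and 100% = buffer with substrate but no TDP2.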 Particulars: recombinant TDP2, T5PNP hydrolysis, p-nitrophenol absorbance 415 nm; at 12.8 µM; stronger effect = higher value. An outline of the steps:
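Material: recombinant human TDP2; quantity: TDP2 enzyme at 120 nM final; medium: Tris-HCl pH 7.5 with MgCl2; compound: single concentration, 12.8 µM nominal, with 1% DMSO; incubation: 2 h enzyme incubation at 37 °C; signal: epi absorbance; measure: percent inhibition; benchmarks: high control without enzyme, low control DMSO plus TDP2; repeats: singlicate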
Turning to `CCOC(=O)c1c(C)oc(C)c(C(=O)OCC)c1=O`, the inhibition is -25%.

In the case of `CCCCNC(=O)CCn1nc(-c2ccc(Cl)cc2)ccc1=O`, the inhibition was 29.2% (active).

Turning to `CCCCNC(=O)C(C)N(CCN(C)C)C(=O)CCCCCN1C(=O)NC(c2ccc(Cl)cc2)C(C(=O)OCc2ccccc2)=C1C` (stereo not given), the inhibition was -0.25%.

In the case of `CSc1ccccc1OCc1cc(C(=O)N(C)CCc2c(C)n[nH]c2C)no1`, the inhibition was 6.82%.

Turning to `Cc1cc(OCC(=O)Nc2nccs2)c2c(C)c(C)c(=O)oc2c1`, the inhibition was 0.03%.

For the molecule `COc1ccc(N2CCN(CCNS(=O)(=O)c3ccc(Cl)s3)CC2)cc1`, the inhibition was -1.58%.

Consider `N#Cc1c(N2CCCCC2)nc(N)c2c(N)nc(SCC(=O)O)cc12`, for which the inhibition is 7.63%.

Turning to `COc1ccc(/C=C2/C(=O)N(c3ccccc3)N=C2C)c(OC)c1`, the inhibition was 3.07%.

For `CCOC(=O)[C@]12CCCCC/C=C\1N(Cc1ccc(OC)cc1)C(=O)[C@H]2CC(=O)NCCCN1CCCC1=O`, the inhibition is -4.43%.

`COc1ccc(C(=O)OCc2cc(=O)n3ccsc3n2)cc1F`: the inhibition is -6.94%.

Take `O=C(COC(=O)CCc1c[nH]c2ccccc12)Nc1cccc(Cl)c1`: the inhibition is 9.41%.

Take `CCCCCCCCCCCCN1[C@@H](CC(C)=O)c2cc(F)cc(F)c2S1(=O)=O`: the inhibition is 2.78%.

With `CCc1ccc(-c2nn(-c3ccccc3)cc2CSC(=N)N)cc1`, the inhibition was -12%.

As to `O=C(NN1C(=O)C2C3C=CC(O3)C2C1=O)c1ccccc1` (stereo not given), the inhibition is -12.4%.

As to `COc1cc(NC(=S)NNC(=O)CC(C)C)c(OC)cc1Cl`, the inhibition was 8.52%.

Regarding `C=CCN1CN(S(=O)(=O)c2ccc(OC)cc2)c2nc3ccccc3nc21`, the inhibition is -10.2%.

In the case of `C=C(C)C#CC(Cc1ccccc1)N(CC1CC1)/C(N)=N/C(=O)OCc1ccccc1` (stereo not given), the inhibition is 4.08%.

For `O=C(Nc1ccccc1F)C1C2C=CC3(O2)C1C(=O)N(c1cccnc1)C3C(=O)NC1CCCCC1` (stereo not given), the inhibition was -0.47%.

On to `CCOc1ccc(N(CC(=O)Nc2c(C)n(C)n(-c3ccccc3)c2=O)S(=O)(=O)c2ccc(Cl)s2)cc1`, for which the inhibition is -6.34%.

As to `COc1ccccc1CCn1cnc(-c2ccccc2)c1C(C)C`, the inhibition was -1.89%.

Take `Cc1nn(-c2ccccc2)c2c1C(c1ccc(F)cc1)C(C#N)=C(N)O2` (stereo not given): the inhibition was 78.5% (active).

For `Cc1ccc(-c2nc(CS(=O)CC(=O)N3CCN(c4ncccn4)CC3)c(C)o2)cc1` (stereo not given), the inhibition is 0.23%.

Consider `Cc1sc2nc(SCC(=O)c3ccc(O)c(O)c3)n(Cc3ccco3)c(=O)c2c1C`, for which the inhibition is -1.34%.

In the case of `COc1ccc(N(CC(=O)Nc2cc(OC)cc(OC)c2)S(=O)(=O)c2c(C)n[nH]c2C)cc1`, the inhibition was 10.8%.

For the molecule `CCn1c(=O)n2n(c1=O)[C@@]1(C=C3CCCC[C@H]32)N=C(NC(=O)c2ccccc2)N(Cc2ccccc2)[C@H]1Cc1ccccc1`, the inhibition was 4.32%.

As to `Cc1nc([N+](=O)[O-])cn1CC(=O)Nc1ccc(Cl)cc1`, the inhibition was 7.84%.

For the molecule `CC1CCCCC1NC(=O)c1cc(=O)[nH]c2ccccc12` (stereo not given), the inhibition is 6.87%.

For `CC1CN(CCOc2ccccc2[N+](=O)[O-])CC(C)O1` (stereo not given), the inhibition is 14%.

In the case of `COc1ccc(C(=O)OCCN2CCN(C3CN(Cc4cn(Cc5ccccc5F)nn4)S(=O)(=O)C3)CC2)cc1OC` (stereo not given), the inhibition is 11.2%.

Take `COc1ccccc1CCNC(=O)C(=O)NCCC1CCCCN1S(=O)(=O)c1cccs1` (stereo not given): the inhibition was -2.28%.

On to `Fc1ccc2nc(COCc3nc4ccc(F)cc4[nH]3)[nH]c2c1`, for which the inhibition was -1.58%.

On to `CC(C)c1ccc(S(=O)(=O)N2CCC3(CC2)OCCO3)cc1`, for which the inhibition is 3.95%.

Turning to `CCCS(=O)(=O)NC(=O)C1(C)CCN(C(=O)c2sccc2C)C1` (stereo not given), the inhibition is -5.34%.

On to `O=C1C2C3C=CC(C4CC34)C2C(=O)N1/N=C/c1ccc(-c2ccccc2[N+](=O)[O-])o1` (stereo not given), for which the inhibition is 11.7%.

As to `CC1CCCC(NC(=O)c2cc(S(=O)(=O)N3CCCCC3)ccc2Cl)C1C` (stereo not given), the inhibition is 5.78%.

On to `COCCCNC(=O)c1ccc(CNS(=O)(=O)c2ccc(NC(C)=O)cc2)cc1`, for which the inhibition was -0.2%.

Regarding `COC(=O)[C@]12C[C@H](CC(=O)N3CCOCC3)C(=O)N(Cc3ccc(Cl)cc3Cl)C1=C[C@H](C(C)C)O[C@@H]2C1CC1`, the inhibition is -1.98%.

On to `CCCCCCCCc1c(O)nc(-n2[nH]c(C)c(CCO)c2=O)[nH]c1=O`, for which the inhibition is 41.6% (active).

With `NS(=O)(=O)c1cc(C(=O)OCC(=O)NNC(=O)c2ccccc2)ccc1Cl`, the inhibition was -0.47%.

Take `CCN(CC)CCCN=C(N)N`: the inhibition was 1.59%.

In the case of `COc1ccccc1C1C(C#N)=C(N)Oc2c1c(-c1ccccc1)nn2-c1ccccc1` (stereo not given), the inhibition was 68.7% (active).

In the case of `COc1cc(CCC(=O)OCC(=O)Nc2cccc(S(N)(=O)=O)c2)cc(OC)c1OC`, the inhibition is -0.17%.

Regarding `COc1cccc(Cn2cc(COC(=O)Nc3ccc(F)cc3)nn2)c1`, the inhibition is 4.69%.

On to `CCCCC(=O)N[C@@H]1CC[C@@]23CCCN2C(=O)CCC[C@H]3[C@H]1C`, for which the inhibition is -3.42%.

In the case of `COc1cc(NC(=O)COC(=O)c2cnc(C)cn2)c(C)cc1[N+](=O)[O-]`, the inhibition is -5.59%.

Consider `COCCNc1nnc(SCC(=O)NNC(=O)c2ccco2)s1`, for which the inhibition was 5.04%.

As to `Cc1ccc(C(=O)Nc2c(-c3ccccc3)[nH][nH]c2=O)cc1`, the inhibition is 44.4% (active).

As for `CCOc1ccc(Oc2c(Cl)cnn(-c3ccc(C)cc3)c2=O)cc1`, the inhibition was -6.6%.

As for `Oc1ccc(N=Cc2c(O)ccc3ccccc23)cc1`, the inhibition is 29.3% (active).

On to `CCOc1ccc(C(C)NC(=O)CN2C(=O)NC3(CCCCC3)C2=O)cc1OCC` (stereo not given), for which the inhibition was -6.82%.

On to `Cc1ccc(C2=CCN(C)C(=O)N2c2ccc(Cl)cc2)cc1`, for which the inhibition is 8.05%.

Consider `O=C(NCCCCO)C(F)(F)C(F)(F)C(F)(F)C(=O)NCCCCO`, for which the inhibition was -4.23%.

As to `COc1ccc(-c2ccc3c(n2)CCCN3S(=O)(=O)c2ccc(C)cc2)cc1`, the inhibition is 4.76%.

For the molecule `CCCCCc1ccc(-c2ccc(OCC)cc2)nc1`, the inhibition is -8.17%.

For the molecule `Cc1ccc(OCCCCc2c(C)n[nH]c2C)cc1`, the inhibition is 25.9% (active).

Consider `COc1ccc(S(=O)(=O)/N=C2\C=C(NS(=O)(=O)c3ccccc3)C(=O)c3ccccc32)cc1`, for which the inhibition is 36.1% (active).

Regarding `CC(=O)c1ccc(S(=O)(=O)N2CCC3(CC2)OCCO3)cc1`, the inhibition was 25.2% (active).

Take `COC(=O)[C@]12C[C@H](CC(=O)NCc3cccs3)C(=O)N(CCc3ccc(OC)c(OC)c3)C1=C[C@H](C(C)C)O[C@@H]2C1CC1`: the inhibition was 3.66%.

`COc1ccc2c(c1)C(C)=CC(C)(C)N2C(=O)Nc1ccccc1`: the inhibition is 41.9% (active).

Take `COCCN1C=C2C(=O)C(C)(OC(=O)C3CCCC3)C(=O)C=C2C=C1c1ccsc1` (stereo not given): the inhibition is 31.4% (active).

As for `O=C1C(=O)N(Cc2ccc(-c3ccsc3)cc2)c2ccc(OC(F)(F)F)cc21`, the inhibition was 3.8%.

With `O=C(CCl)N(Cc1cccc([N+](=O)[O-])c1)c1cccc(Cl)c1`, the inhibition is -6.43%.

On to `CCC[C@H]1C(=O)CC[C@@]23CCCN2C(=O)CCC[C@@H]13`, for which the inhibition was 2.8%.

Regarding `CN(C)c1ccc(C(CC(=O)O)C(=O)O)cc1` (stereo not given), the inhibition is -4.74%.

Consider `Cc1ccc(C)c(CN2CCC(CNC(=O)C3CCCN(c4ncnc5c4nc4n5CCCCC4)C3)CC2)c1` (stereo not given), for which the inhibition is -0.02%.

Consider `CCOC(=O)c1cccc(NC(=O)CN(C)S(=O)(=O)c2ccc(-c3cocn3)s2)c1`, for which the inhibition is -8.94%.

For `COc1ccc(C(=O)C(C)OC(=O)c2cccc(S(=O)(=O)Nc3c(C)n(C)n(-c4ccccc4)c3=O)c2)cc1` (stereo not given), the inhibition is -13.4%.

`CCOC(=O)c1ccc(NC(=O)C2CC(=O)Nc3nc4ccccc4n32)cc1` (stereo not given): the inhibition is -14.1%.

Regarding `Nc1c(NCCc2ccccc2)c2ccccc2oc1=O`, the inhibition was -16.4%.

For the molecule `Cc1ccc(C)c(OCCC(=O)OCC(=O)N2CCN(c3ccccc3)CC2)c1`, the inhibition is -10.4%.

As for `CN(C)c1ccc(N/C=C/C(=O)C(F)(F)F)cc1`, the inhibition is 40.7% (active).

Regarding `COc1ccc2c(c1)C(C)=CC(C)(C)N2C(=O)CNCc1ccc2c(c1)OCO2`, the inhibition is 4.77%.

Regarding `O=C(OCc1ccccc1)N1CCC2CC1c1ccc(-c3ccc4c(c3)OCO4)cc12` (stereo not given), the inhibition is -3.35%.

As to `CCCCCCCCCCCCCCCC(=O)OC/C=C(C)/C=C/C=C(C)/C=C/C1=C(C)CCCC1(C)C`, the inhibition is 2.56%.

As for `O=C(NC1CC1)c1ccc(-c2ccccc2)cc1`, the inhibition is -8.19%.

In the case of `COc1ccc2c(c1)C(=O)Nc1cc(Cl)ccc1N2`, the inhibition is -17%.

Take `O=C(NCc1ccccc1Cl)C1CCC(CNc2c(N3CCCCC3)c(=O)c2=O)CC1` (stereo not given): the inhibition was 1.69%.

Turning to `CCCCN(C)C(=O)c1ccc2c(c1)N(CC)C(=O)c1ccccc1S2(=O)=O`, the inhibition was 7.54%.

Regarding `Cc1ccc(Cl)cc1NC(=O)CN1CCN(S(=O)(=O)N2CCOCC2)CC1`, the inhibition is 27.6% (active).

As to `N#Cc1ccc(C(=O)Nc2nc(-c3cccs3)c(C(=O)C(F)(F)F)s2)cc1`, the inhibition is -0.4%.

For the molecule `CCn1c(SCC(C)=O)nc2sc3c(c2c1=O)CCCC3`, the inhibition is -7.52%.

Turning to `COc1ccc(CCNC(=O)COc2ccc3c(c2)OCO3)cc1`, the inhibition is -6.66%.

As for `O=c1oc2ccccc2c(CNc2ccccc2)c1[N+](=O)[O-]`, the inhibition is 40.8% (active).

Consider `C=CCc1cc(C)ccc1OCCCn1ccnc1`, for which the inhibition was -6.81%.

As to `C=CCO/N=C(\C)c1c(O)c(C)c(-c2ccccc2)n(-c2ccccc2)c1=O`, the inhibition was -4.01%.

What is called inhibition is the drop in the measured response relative to a control, in per cent.

The values above are taken from PubChem BioAssay AID720702 (The Scripps Research Institute Molecular Screening Center, 2013).
